Shown are actives, neighbours in structure and some others; about 1.5% of the full set was active somewhere.
Mot1-301 SUMO: yeast Mot1-301 growth rescue at high temperature, primary screen, SUMOylation pathway inhibitor project, S. cerevisiae, ATP luminescence, 38.5C | S. cerevisiae Mot1-301 growth rescue; percent above DMSO median, 100 means doubled | growth rescue, % at 18.8 µM | AID 2716, 2010 | 320,000 tested, 1% active;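 active = every valid replicate shows activation above 250% relative to neutral control wells; inactive = the rest, any valid replicate at or below 250%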
C2C12 statin: suppressors of statin myotoxicity in C2C12 myotubes, primary screen, cell-based, single point, plate reader; C2C12 myotubes + simvastatin, ATP luminescence, 48 h; scaled: DMSO 0, geranylgeraniol control 100; rescue of ATP level, % at 7.49 µM; 330,000 tested, 0.78% active; AID 602340, 2012;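 active = mean ATP rescue above about 67%, or every replicate alone reaching that limit, limit read from the data, passing the limit was not always enough; inconclusive = no clear call, values can overlap the other calls; inactive = mean under the limit and some replicate under it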;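 note: myotubes were challenged with 10 µM simvastatin during compound exposure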
Cneo AK release: Cryptococcus neoformans cell lysis inducers, primary screen, AK release luminescence, single concentration; AID 651654, 2012; 360,000 tested, 0.2% active; C. neoformans lysis, adenylate kinase release luminescence, 4 h; normalised: neutral wells 0, clomiphene wells 100; lysis activity, % at 15 µM;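 active = mean lysis activity across replicates of at least 80%, whatever share of replicates individually reach that level; inactive = mean lysis activity below 80%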
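Material: C. neoformans cells | Amount: Yeast cell density of 5 × 10^6 cells/mL | Medium: Fresh YPD growth medium | Dosing: Single dose | Times: Static 4 h at 37 °C with compound, 1 h detection | Detection: AK luminescence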
Each line names hits and unclear results; the compound was inactive in the other large screens.

O=C(CN1CCOCC1)N1CCCCN2[C@H](CO)[C@H](c3ccc(C#Cc4ccccc4)cc3)[C@@H]2C1	none (no result: Mot1-301 SUMO, C2C12 statin)
C[C@H]1CN([C@@H](C)CO)C(=O)Cc2cc(NC(=O)Cc3cn(C)c4ccccc34)ccc2O[C@H]1CN(C)Cc1ccc(Oc2ccccc2)cc1	none (no result: Mot1-301 SUMO)
C[C@H](CO)N1C[C@H](C)[C@H](CN(C)C(=O)Nc2ccc(F)cc2)Oc2ncc(C#Cc3cccc(F)c3)cc2C1=O	none (no result: Mot1-301 SUMO, Cneo AK release)
CCC(=O)Nc1ccc2c(c1)C(=O)N(C)C[C@@H](OC)[C@H](C)CN(C(=O)CN(C)C)[C@@H](C)CO2	none (no result: Mot1-301 SUMO, Cneo AK release)
Cc1cc(C)c(C)c(OCCN2CC(C)OC(C)C2)c1 (configuration not stated)	none
CC(=O)N1CC[C@@H]2[C@H](CO)Nc3ccc(-c4ccccc4)cc3[C@@H]21	none (no result: Mot1-301 SUMO)
Cc1nc(Nc2cccc(Cl)c2)c2oc3ccccc3c2n1	none
Cc1c(NC(=O)CSc2ccc(Cl)cc2)c(=O)n(-c2ccccc2)n1C	none (no result: C2C12 statin, Cneo AK release)
Cn1nnnc1Sc1ncnc2scc(Br)c12	Mot1-301 SUMO 342.0
O=C(OCC(=O)c1ccc[nH]1)c1ccc([N+](=O)[O-])cc1	none
CCOC(=O)NC(=S)Nc1ccc(C(C)(C)C)cc1	Cneo AK release 173 (no result: C2C12 statin)
N#Cc1ccccc1/C=N/Nc1nc(-c2ccccc2)c2cc(Br)ccc2n1	C2C12 statin 99
C[C@H](CO)N1C[C@H](C)[C@H](CN(C)CC2CC2)OCCCC[C@H](C)Oc2ccc(NC(=O)Nc3ccc4c(c3)OCO4)cc2C1=O	none (no result: Mot1-301 SUMO, C2C12 statin)
CC(C)NC(=O)Nc1ccc2c(c1)C(=O)N(C)[C@H]1CC[C@@H](CC(=O)NC3CCCCC3)O[C@H]1CO2	none (no result: Mot1-301 SUMO)
C[C@@H]1CCCCO[C@@H](CN(C)Cc2ccc(C(F)(F)F)cc2)[C@H](C)CN([C@@H](C)CO)C(=O)c2cc(NS(=O)(=O)c3ccc(Cl)cc3)ccc2O1	none (no result: Mot1-301 SUMO, C2C12 statin)
COc1ccc2[nH]c(=O)c(CN(CCc3ccccc3)C(C)=O)cc2c1	C2C12 statin 114
Cn1c(=O)n(C)c2cc(S(=O)(=O)Nc3ccccc3O)ccc21	none
Cc1cc(C)n2c(SCc3c(C)noc3C)nnc2n1	C2C12 statin 92.5
CN(C)c1ncnc2c1ncn2C1OC(CO)C(O)C1O (configuration not stated)	Mot1-301 SUMO 277
C[C@H](CO)N1C[C@H](C)[C@@H](CN(C)S(=O)(=O)c2cn(C)cn2)Oc2ccc(NC(=O)Nc3ccc(F)cc3)cc2CC1=O	none (no result: Mot1-301 SUMO, Cneo AK release)
O=C(NNC(=O)c1ccccc1F)c1ccco1	none
COc1ccc(S(=O)(=O)Nc2ccc3c(c2)C(=O)N([C@H](C)CO)C[C@H](C)[C@H](CN(C)Cc2ccc(Cl)c(Cl)c2)OCCCC[C@@H](C)O3)cc1	C2C12 statin 79 (no result: Mot1-301 SUMO)
O=C(C[C@@H]1CC[C@H]2[C@@H](COC[C@H](O)CN2Cc2ccc(F)cc2)O1)NCc1ccncn1	none (no result: Mot1-301 SUMO)
CCOC(=O)C1=C(C)C(c2ccccc2O)NC(=O)N1 (configuration not stated)	C2C12 statin 87
O=C(O)c1c[nH]c2ccc(S(=O)(=O)N3CCN(c4ccc(F)cc4)CC3)cc2c1=O	none
c1cncc(-c2ccc3ncnc(NCc4ccc5c(c4)OCO5)c3c2)c1	none
C[C@H](CO)N1C[C@H](C)[C@@H](CN(C)S(=O)(=O)c2ccc(F)cc2)Oc2ccc(NC(=O)Cc3cn(C)c4ccccc34)cc2CC1=O	C2C12 statin 102 (no result: Mot1-301 SUMO)
CN(C)CCCn1c(=O)n(C2CCCCC2)c(=O)c2c3c(sc21)CCCCC3	Cneo AK release 88
CNC[C@@H]1Oc2c(NS(=O)(=O)c3cccs3)cccc2C(=O)N([C@@H](C)CO)C[C@H]1C	Cneo AK release 86 (no result: Mot1-301 SUMO)
CO[C@H]1CN(C)C(=O)c2cc(NC(=O)c3ccccc3)ccc2OC[C@@H](C)N(C(=O)C2CC2)C[C@H]1C	none (no result: Mot1-301 SUMO)
CCOc1ccc(NC(=O)CN(Cc2ccccc2)S(C)(=O)=O)cc1	C2C12 statin 110.2
CC(C)(C)OC(=O)N1CCC(C(=O)N[C@@H](Cc2ccccc2)C(=O)O)CC1	C2C12 statin 114.6
CNC[C@H]1Oc2c(NS(=O)(=O)c3ccc(Cl)cc3)cccc2C(=O)N([C@H](C)CO)C[C@@H]1C	none (no result: Mot1-301 SUMO)
COc1cccc(-c2csc(N3CCN(C(=O)Nc4ccccc4OC)CC3)n2)c1	C2C12 statin 77 (no result: Cneo AK release)
COCC(=O)N1C[C@H](C)[C@@H](OC)CN(C)C(=O)c2cc(NC(=O)c3ccc(OC)cc3)ccc2OC[C@@H]1C	none (no result: Mot1-301 SUMO)
CCC(=O)N1N=C(c2c(-c3ccccc3)c3cc(Cl)ccc3[nH]c2=O)CC1c1ccco1 (configuration not stated)	none (no result: C2C12 statin, Cneo AK release)
Cc1oc(-c2ccccc2F)nc1CN1CCC(C(=O)NCc2cccnc2)CC1	none
COc1ccc(N2CCN(C(=O)Cn3cncn3)CC2)cc1	none (no result: Mot1-301 SUMO)
O=C(COC(=O)CNC(=O)c1ccco1)NCCN1C(=O)CSC1=O	Mot1-301 SUMO 320.0
Cc1ccc(S(=O)(=O)Nc2cccc3c2O[C@H](CN(C)Cc2ccc(Oc4ccccc4)cc2)[C@H](C)CN([C@H](C)CO)C3=O)cc1	none (no result: Mot1-301 SUMO)
CC(C)NC(=O)N1[C@H](CO)[C@@H]2c3ccccc3N(C(=O)C3CCC3)C[C@@H]21	none (no result: Mot1-301 SUMO)
COc1ccc(NC(=O)CSc2ccccn2)cc1OC	none (no result: Mot1-301 SUMO)
N#C[C@@H]1[C@H](c2ccc(C3=CCCC3)cc2)[C@@H](CO)N1C(=O)c1cccc(F)c1	none (no result: Mot1-301 SUMO)
CC=Cc1ccc2n(c1=O)C[C@H]1[C@H](CO)[C@@H](C(=O)N3CCOCC3)N(Cc3ccccc3)[C@@H]21 (mixture of isomers)	none (no result: Mot1-301 SUMO)
COCC(=O)N(C)C[C@H]1Oc2cc(C#CC3CCCC3)ccc2S(=O)(=O)N([C@@H](C)CO)C[C@@H]1C	none (no result: Mot1-301 SUMO, Cneo AK release)
COc1ccccc1NC(=S)NNC(=O)c1nn(C)cc1Cl	none
CN1C(=O)c2cc(NS(=O)(=O)c3ccc(Cl)cc3)ccc2OC[C@@H]2O[C@@H](CC(=O)N3CCc4ccccc4C3)CC[C@H]21	C2C12 statin inconclusive (no result: Mot1-301 SUMO)
COc1ccc(CSc2nnc(Cc3sc(-c4ccccc4)nc3-c3ccccc3)o2)cc1	C2C12 statin 96.5 (no result: Mot1-301 SUMO)
COc1cccc(NC(=O)c2cccc(OC)c2OC)c1	C2C12 statin 116
COc1ccccc1C(=O)N1C[C@@H]2[C@H](c3ccccc31)[C@H](CO)N2CC1CCCC1	none (no result: Mot1-301 SUMO)
COc1ccc(NC(=O)N(C)C[C@@H]2OCCCC[C@@H](C)Oc3ccc(NC(=O)Nc4ccc5c(c4)OCO5)cc3C(=O)N([C@H](C)CO)C[C@H]2C)cc1	none (no result: Mot1-301 SUMO)
CCCNC(=O)C[C@@H]1CC[C@H]2[C@@H](COC[C@H](O)CN2C(=O)Nc2ccc3c(c2)OCO3)O1	none (no result: Mot1-301 SUMO)
COc1ccc(S(=O)(=O)N2C[C@@H](O)COC[C@H]3O[C@@H](CC(=O)NCCCN4CCOCC4)CC[C@@H]32)cc1	none (no result: Mot1-301 SUMO)
Cc1cc(N2CC(C(=O)O)CC2=O)ccc1Br (configuration not stated)	C2C12 statin 76
COc1ccccc1NC(=O)CCc1c(C)[nH]c(=O)c(C#N)c1C	C2C12 statin 97.3
